In ChEMBL document CHEMBL4732211, “Multifunctional agents based on benzoxazolone as promising therapeutic drugs for diabetic nephropathy” (Eur J Med Chem, 2021):
The source made the active and inactive calls. The rule behind the calls is not given here.

Key:
[1] = biological target: Aldo-keto reductase family 1 member B1 (Rattus norvegicus, UniProt P07943); assay: Inhibition of Wistar rat lens ALR2 assessed as reduction in NADPH oxidation using D,L-glyceraldehyde and NADPH as substrate preincubated for 10 mins followed by substrate addition and measured for 4 mins by spectrophotometric analysis; assay type: tissue-based
[2] = biological target: Aldo-keto reductase family 1 member A1 (Rattus norvegicus, UniProt P51635); assay: Inhibition of Wistar rat kidney ALR1 assessed as reduction in NADPH oxidation using sodium D-glucuronate and NADPH as substrate preincubated for 10 mins followed by substrate addition and measured for 4 mins by spectrophotometric analysis; assay type: tissue-based
Rattus norvegicus = organism: Rattus norvegicus; assay: Selectivity index, ratio of IC50 for Wistar rat kidney ALR1 to IC50 for Wistar rat lens ALR2
In short: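 Aldose reductases (ALR2, ALR1) prepared from Wistar rats (200-250 g). NADPH loss followed at 340 nm for 4 min after substrate start, following 10 min preincubation. ALR2: pH 6.2 phosphate, 30 °C, NADPH 0.10 mM, D,L-glyceraldehyde 10 mM. ALR1: pH 7.2, 37 °C, NADPH 0.12 mM, D-glucuronate 20 mM. 0.5% DMSO; non-enzymatic rate subtracted. IC50 from log dose-response with ≥3 concentrations (20-80% inhibition), triplicate.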

[3] = Antioxidant activity assessed as DPPH radical scavenging activity at 10 uM after 30 mins by spectrophotometric analysis; assay type: functional
In short: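 DPPH in methanol (1 mL, 0.025 mg/mL) plus methanol 1.9 mL and compound in methanol, final 100, 50 and 10 µM; absorbance at 517 nm. Scavenging % = 1 − (A_sample − A_blank)/A_control, where the blank is compound without DPPH. Trolox reference.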

Mus musculus [4] = assay: Inhibition of polyol pathway in STZ-induced Kunming mouse model of diabetes assessed as decrease in sorbitol level in kidney cortex at 80 mg/kg, po administered daily via gavage for 8 weeks and measured at 6 hrs post-final drug dose by fluorospectrophotometric analysis; assay type: functional
Mus musculus [5] = assay: Antioxidant activity in STZ-induced diabetic Kunming mouse assessed as reduction in liver MDA level at 80 mg/kg, po administered daily via gavage for 8 weeks and measured at 6 hrs post-final drug dose relative to STZ-treated group; assay type: functional; settings: 1344 h
Mus musculus [6] = assay: Reno-protective activity in STZ-induced Kunming mouse model of diabetes assessed as reduction in albumin to creatinine ratio at 80 mg/kg, po administered daily via gavage for 8 weeks; assay type: functional
Mus musculus [7] = assay: Reno-protective activity in STZ-induced Kunming mouse model of diabetes assessed as reduction in urinary total protein excretion at 80 mg/kg, po administered daily via gavage for 8 weeks and measured at week 4 relative to control; assay type: functional
Mus musculus [8] = assay: Reno-protective activity in STZ-induced Kunming mouse model of diabetes assessed as reduction in urinary total protein excretion at 80 mg/kg, po administered daily via gavage for 8 weeks and measured at week 6 relative to control; assay type: functional
Mus musculus [9] = assay: Reno-protective activity in STZ-induced Kunming mouse model of diabetes assessed as reduction in urinary total protein excretion at 80 mg/kg, po administered daily via gavage for 8 weeks and measured at week 8 relative to control; assay type: functional
Mus musculus [10] = assay: Antidiabetic activity in STZ-induced Kunming mouse model of diabetes assessed as reduction in blood glucose level at 80 mg/kg, po administered QD via gavage for 4 weeks and measured at week 2 to 4; assay type: functional, organism-based; settings: time 2-4 weeks

Chain of Aldo-keto reductase family 1 member A1 (P51635 whole entry, looked up): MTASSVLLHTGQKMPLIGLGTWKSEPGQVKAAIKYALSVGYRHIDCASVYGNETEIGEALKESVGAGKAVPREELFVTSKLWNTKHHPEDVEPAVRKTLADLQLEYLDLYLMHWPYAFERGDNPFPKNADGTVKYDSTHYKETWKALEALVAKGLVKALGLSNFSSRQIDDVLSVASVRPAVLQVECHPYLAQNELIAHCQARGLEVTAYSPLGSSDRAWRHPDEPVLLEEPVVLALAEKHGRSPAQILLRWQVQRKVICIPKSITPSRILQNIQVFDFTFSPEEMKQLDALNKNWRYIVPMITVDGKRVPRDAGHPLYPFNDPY

Row | Structure (SMILES) | IC50 [1] | IC50 [2] | Ratio IC50 (Rattus norvegicus) | other results
1 | O=C(O)Cn1c(=O)oc2c(-c3ccccc3)cccc21 | 0.149 µM | 447 µM | 3000 | 
2 | O=C(O)Cn1c(=O)oc2c(-c3ccc(O)c(O)c3)cccc21 | 0.387 µM | 6.6 µM | 17 | Activity [3]: 61.7%
3 | O=C(O)Cn1c(=O)oc2c(/C=C/c3ccc(O)cc3)cccc21 | 0.0348 µM | 67.6 µM | 1940 | Activity [3]: 22.7%
4 | O=C(O)Cn1c(=O)oc2cc(/C=C/c3ccc(O)cc3)ccc21 | 0.0465 µM | 575 µM | 12400 | 
5 | COc1ccc(-c2cccc3c2oc(=O)n3CC(=O)O)c(OC)c1 | 0.0855 µM | 72.4 µM | 847 | 
6 | CN(C)C(=N)NC(=N)N [METFORMIN] |  |  |  | inhibition (Mus musculus [4]): inactive; inhibition in vivo at 80 mg/kg (Mus musculus [5]): 43%; inhibition (Mus musculus [6]): Active; inhibition in vivo at 80 mg/kg (Mus musculus [7]; 672 h, time 4 weeks): 6%; inhibition in vivo at 80 mg/kg (Mus musculus [8]; 1008 h, time 6 weeks): 41%; inhibition in vivo at 80 mg/kg (Mus musculus [9]; 1344 h): 18%
7 | O=C(O)Cn1c(=O)oc2c(-c3ccc(CO)cc3)cccc21 | 0.0245 µM | 30.9 µM | 1260 | 
8 | O=C(O)Cn1c(=O)oc2c(/C=C/c3ccccc3)cccc21 | 0.0547 µM | 1700 µM | 31000 | 
9 | O=C(O)Cn1c(=O)oc2c(-c3ccc(-c4ccccc4)cc3)cccc21 | 0.0754 µM | 6.2 µM | 82 | 
10 | O=C(O)Cn1c(=O)oc2c(-c3ccc(-c4ccc5ccccc5c4)cc3)cccc21 | 0.023 µM | 8.9 µM | 387 | 
11 | CC(/C=C1\SC(=S)N(CC(=O)O)C1=O)=C\c1ccccc1 |  |  |  | inhibition (Mus musculus [4]): Active; inhibition in vivo at 80 mg/kg (Mus musculus [5]): 65%; Activity (Mus musculus [6]): inactive; Activity (Mus musculus [10]): inactive; Activity (Mus musculus [7]; time 4.0 weeks): inactive; Activity (Mus musculus [8]; time 6.0 weeks): inactive; Activity (Mus musculus [9]): inactive
12 | O=C(O)Cn1c(=O)oc2c(-c3ccc(-c4cccc5ccccc45)cc3)cccc21 | 0.0224 µM | 45.7 µM | 2040 | 
13 | COc1ccc(CCc2cccc3c2oc(=O)n3CC(=O)O)cc1 | 0.125 µM | 174 µM | 1390 | 
14 | O=C(O)Cn1c(=O)oc2cccc(/C=C/c3ccccc3)c21 | 55 µM | 363 µM | 6.6 | 
15 | O=C(O)Cn1c(=O)oc2c(/C=C/c3ccc(O)c(O)c3)cccc21 | 0.0454 µM | 0.79 µM | 17 | Activity [3]: 22.7%
16 | COc1ccc(-c2cccc3c2oc(=O)n3CC(=O)O)cc1 | 0.0238 µM | 1.05 µM | 44 | 
17 | O=C(O)Cn1c(=O)oc2cc(/C=C/c3ccccc3)ccc21 | 0.0657 µM | 2.57 µM | 39 | 
18 | COc1ccc(-c2cccc3c2oc(=O)n3CC(=O)O)cc1OC | 0.0635 µM | 32.4 µM | 510 | 
19 | COc1ccc(/C=C/c2cccc3c2oc(=O)n3CC(=O)O)cc1 | 0.0106 µM | 6.3 µM | 594 | 
20 | COc1ccc(/C=C/c2cccc3c2oc(=O)n3CC(=O)O)cc1OC | 0.0338 µM | 29.5 µM | 873 | 
21 | CC(C)(C)c1ccc(-c2cccc3c2oc(=O)n3CC(=O)O)cc1 | 0.0212 µM | 174 µM | 8200 | 
22 | COc1cc(CCc2cccc3c2oc(=O)n3CC(=O)O)ccc1O | 0.0901 µM | 15.5 µM | 172 | Activity [3]: 22.7%
23 | O=C(O)Cn1c(=O)oc2ccc(/C=C/c3ccccc3)cc21 | 0.226 µM | 17.4 µM | 77 | 
24 | O=C(O)Cn1c(=O)oc2c(-c3ccc(C(F)(F)F)cc3)cccc21 | 0.0097 µM | 14.4 µM | 1480 | 
25 | O=C(O)Cn1c(=O)oc2c(/C=C/c3ccc(C(F)(F)F)cc3)cccc21 | 0.143 µM | 2880 µM | 20100 | 
